The structures appear in SMILES notation.

For experiment [1], the target named is T1, Protein kinase C epsilon type (Mus musculus) (UniProt P16054).
T1 sequence (whole entry): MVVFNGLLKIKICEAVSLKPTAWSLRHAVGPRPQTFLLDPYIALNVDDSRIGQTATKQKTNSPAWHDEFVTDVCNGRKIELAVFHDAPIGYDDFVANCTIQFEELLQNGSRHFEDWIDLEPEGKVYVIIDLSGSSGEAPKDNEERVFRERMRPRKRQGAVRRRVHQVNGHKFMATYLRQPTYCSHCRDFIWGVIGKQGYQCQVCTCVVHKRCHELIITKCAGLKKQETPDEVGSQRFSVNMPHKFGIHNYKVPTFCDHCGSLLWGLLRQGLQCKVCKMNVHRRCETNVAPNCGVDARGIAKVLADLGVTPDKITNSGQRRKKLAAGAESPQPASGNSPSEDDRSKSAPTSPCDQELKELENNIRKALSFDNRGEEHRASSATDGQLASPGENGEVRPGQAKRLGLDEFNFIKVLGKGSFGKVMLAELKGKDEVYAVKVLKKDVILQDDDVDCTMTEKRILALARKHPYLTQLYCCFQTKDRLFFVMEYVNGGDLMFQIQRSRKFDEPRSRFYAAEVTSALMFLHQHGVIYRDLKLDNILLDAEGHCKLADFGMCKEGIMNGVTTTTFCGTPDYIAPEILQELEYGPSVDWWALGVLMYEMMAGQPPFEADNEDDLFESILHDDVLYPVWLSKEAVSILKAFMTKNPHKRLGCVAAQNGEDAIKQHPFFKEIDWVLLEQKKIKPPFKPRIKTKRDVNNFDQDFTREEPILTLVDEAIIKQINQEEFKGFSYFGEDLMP
The experiment can be described thus: Inhibition of mouse PKC epsilon expressed in Sf9 cells at 100 uM. The settings on record: values are per cent of control.

In experiment [2] the target is Protein kinase C gamma type (Rattus norvegicus) (UniProt P63319). The experiment can be described thus: Inhibition of rat PKC gamma expressed in Sf9 cells at 100 uM. Conditions: values are per cent of control.
The target of experiment [3] is Angiopoietin-1 receptor (Homo sapiens) (UniProt Q02763). The experiment can be described thus: Inhibition of human TIE2 expressed in Sf9 cells at 10 uM. Conditions: values are per cent of control. A digest of the protocol:
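Sf9-expressed recombinant GST- or His-tagged kinase, affinity-purified. Substrates: Rb-CTF for CDK1/4/6, histone H1 for CDK2, poly(Glu,Tyr)4:1 for ERBB2/TIE2. Single replicate, 1% DMSO final, 80 min at 30 °C.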

The target of experiment [4] is Receptor tyrosine-protein kinase erbB-2 (Homo sapiens) (UniProt P04626). The experiment can be described thus: Inhibition of human ERBB2 expressed in Sf9 cells at 10 uM; values are per cent of control.
The target is the same in experiment [5]. The experiment can be described thus: Inhibition of human ERBB2 expressed in Sf9 cells at 100 uM; values are per cent of control.
The target of experiment [6] is Vascular endothelial growth factor receptor 2 (Homo sapiens, UniProt P35968). The experiment can be described thus: Inhibition of human VEGFR2 expressed in Sf9 cells at 10 uM; values are per cent of control.
For experiment [7], the target named is Protein kinase C gamma type (Rattus norvegicus) (UniProt P63319). The experiment can be described thus: Inhibition of rat PKC gamma expressed in Sf9 cells at 10 uM; values are per cent of control.
Experiment [8] concerns the target Cyclin-dependent kinase 2/cyclin E (Homo sapiens) (UniProt P24864+P24941+O96020). The experiment can be described thus: Inhibition of human CDK2/cycE expressed in Sf9 cells at 10uM; values are per cent of control.
The target in experiment [9] is Protein kinase C alpha type (Mus musculus) (UniProt P20444). The experiment can be described thus: Inhibition of mouse PKC alpha expressed in Sf9 cells at 10 uM; values are per cent of control.
Experiment [10] has as its target T2, Cyclin-dependent kinase 1/cyclin B (Homo sapiens) (UniProt P06493+P14635+Q8WWL7+O95067). The experiment can be described thus: Inhibition of human CDK1/cycB expressed in Sf9 cells at 10 uM; values are per cent of control.
Experiment [11] concerns the target T3, Protein kinase C iota type (Homo sapiens) (UniProt P41743).
T3 sequence (whole entry): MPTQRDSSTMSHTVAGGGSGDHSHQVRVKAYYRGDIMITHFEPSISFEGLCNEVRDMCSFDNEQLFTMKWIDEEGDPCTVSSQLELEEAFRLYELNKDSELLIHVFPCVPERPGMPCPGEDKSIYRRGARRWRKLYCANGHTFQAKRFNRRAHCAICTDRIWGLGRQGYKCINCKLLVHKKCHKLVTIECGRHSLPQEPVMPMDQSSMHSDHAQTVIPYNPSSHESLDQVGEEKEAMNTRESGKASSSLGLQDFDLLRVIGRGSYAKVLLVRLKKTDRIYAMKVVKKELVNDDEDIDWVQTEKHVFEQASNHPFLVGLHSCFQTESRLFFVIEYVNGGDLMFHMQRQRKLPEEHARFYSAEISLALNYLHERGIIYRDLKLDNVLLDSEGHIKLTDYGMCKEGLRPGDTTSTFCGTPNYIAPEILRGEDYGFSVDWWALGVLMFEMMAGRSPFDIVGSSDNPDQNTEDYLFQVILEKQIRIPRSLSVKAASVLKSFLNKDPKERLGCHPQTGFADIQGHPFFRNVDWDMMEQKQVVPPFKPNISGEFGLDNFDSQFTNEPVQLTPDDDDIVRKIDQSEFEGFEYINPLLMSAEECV
The experiment can be described thus: Inhibition of human PKC iota expressed in Sf9 cells at 100 uM; values are per cent of control.

Experiment [12] deals with T2, Cyclin-dependent kinase 1/cyclin B (Homo sapiens). The experiment can be described thus: Inhibition of human CDK1/cycB expressed in Sf9 cells at 100 uM; values are per cent of control.
Experiment [13] addresses T4, Cyclin-dependent kinase 4/cyclin D1 (Homo sapiens) (UniProt P11802+P24385). The experiment can be described thus: Inhibition of human CDK4/cycD1 expressed in Sf9 cells at 10 uM; values are per cent of control.
In experiment [14] the target is CDK6/cyclin D1 (Homo sapiens) (UniProt P24385+Q00534). The experiment can be described thus: Inhibition of human CDK6/cycD1 expressed in Sf9 cells at 100 uM; values are per cent of control.
In experiment [15] the target is T1, Protein kinase C epsilon type (Mus musculus). The experiment can be described thus: Inhibition of mouse PKC epsilon expressed in Sf9 cells at 10 uM; values are per cent of control.
The target of experiment [16] is T4, Cyclin-dependent kinase 4/cyclin D1 (Homo sapiens). The experiment can be described thus: Inhibition of human CDK4/cycD1 expressed in Sf9 cells at 100 uM; values are per cent of control.

Receptor tyrosine-protein kinase erbB-2 (Homo sapiens), sequence (P04626 whole entry): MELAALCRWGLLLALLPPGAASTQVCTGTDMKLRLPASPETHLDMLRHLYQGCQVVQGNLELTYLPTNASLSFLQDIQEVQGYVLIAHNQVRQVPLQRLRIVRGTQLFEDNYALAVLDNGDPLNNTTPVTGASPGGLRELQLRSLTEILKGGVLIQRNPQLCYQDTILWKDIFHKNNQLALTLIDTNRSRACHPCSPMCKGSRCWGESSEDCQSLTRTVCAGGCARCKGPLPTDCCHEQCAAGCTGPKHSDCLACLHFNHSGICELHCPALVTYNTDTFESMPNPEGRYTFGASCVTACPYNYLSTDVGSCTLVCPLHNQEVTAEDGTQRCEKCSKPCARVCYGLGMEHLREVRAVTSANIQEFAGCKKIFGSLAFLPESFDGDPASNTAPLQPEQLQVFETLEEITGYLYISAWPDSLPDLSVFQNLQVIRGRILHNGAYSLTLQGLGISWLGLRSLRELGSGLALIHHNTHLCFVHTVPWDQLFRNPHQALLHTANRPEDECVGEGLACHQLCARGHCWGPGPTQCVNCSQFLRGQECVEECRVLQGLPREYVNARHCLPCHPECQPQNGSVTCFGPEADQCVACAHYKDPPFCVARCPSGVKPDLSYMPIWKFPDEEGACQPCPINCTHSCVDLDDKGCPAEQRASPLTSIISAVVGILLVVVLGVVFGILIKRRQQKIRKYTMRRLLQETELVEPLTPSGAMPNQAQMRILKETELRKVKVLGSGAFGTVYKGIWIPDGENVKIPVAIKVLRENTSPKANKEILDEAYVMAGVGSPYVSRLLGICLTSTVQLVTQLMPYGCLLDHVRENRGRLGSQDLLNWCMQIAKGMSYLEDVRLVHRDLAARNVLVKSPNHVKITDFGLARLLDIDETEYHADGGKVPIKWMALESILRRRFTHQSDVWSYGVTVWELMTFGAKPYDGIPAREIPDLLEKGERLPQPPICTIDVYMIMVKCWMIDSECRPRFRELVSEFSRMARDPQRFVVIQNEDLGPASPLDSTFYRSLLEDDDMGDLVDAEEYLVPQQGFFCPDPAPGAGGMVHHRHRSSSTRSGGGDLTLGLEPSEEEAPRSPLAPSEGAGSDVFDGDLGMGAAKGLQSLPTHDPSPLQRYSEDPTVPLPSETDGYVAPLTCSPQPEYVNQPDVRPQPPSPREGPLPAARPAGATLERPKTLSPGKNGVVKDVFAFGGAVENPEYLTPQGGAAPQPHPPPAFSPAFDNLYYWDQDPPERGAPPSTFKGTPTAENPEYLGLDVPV
Angiopoietin-1 receptor (Homo sapiens), sequence (Q02763 whole entry): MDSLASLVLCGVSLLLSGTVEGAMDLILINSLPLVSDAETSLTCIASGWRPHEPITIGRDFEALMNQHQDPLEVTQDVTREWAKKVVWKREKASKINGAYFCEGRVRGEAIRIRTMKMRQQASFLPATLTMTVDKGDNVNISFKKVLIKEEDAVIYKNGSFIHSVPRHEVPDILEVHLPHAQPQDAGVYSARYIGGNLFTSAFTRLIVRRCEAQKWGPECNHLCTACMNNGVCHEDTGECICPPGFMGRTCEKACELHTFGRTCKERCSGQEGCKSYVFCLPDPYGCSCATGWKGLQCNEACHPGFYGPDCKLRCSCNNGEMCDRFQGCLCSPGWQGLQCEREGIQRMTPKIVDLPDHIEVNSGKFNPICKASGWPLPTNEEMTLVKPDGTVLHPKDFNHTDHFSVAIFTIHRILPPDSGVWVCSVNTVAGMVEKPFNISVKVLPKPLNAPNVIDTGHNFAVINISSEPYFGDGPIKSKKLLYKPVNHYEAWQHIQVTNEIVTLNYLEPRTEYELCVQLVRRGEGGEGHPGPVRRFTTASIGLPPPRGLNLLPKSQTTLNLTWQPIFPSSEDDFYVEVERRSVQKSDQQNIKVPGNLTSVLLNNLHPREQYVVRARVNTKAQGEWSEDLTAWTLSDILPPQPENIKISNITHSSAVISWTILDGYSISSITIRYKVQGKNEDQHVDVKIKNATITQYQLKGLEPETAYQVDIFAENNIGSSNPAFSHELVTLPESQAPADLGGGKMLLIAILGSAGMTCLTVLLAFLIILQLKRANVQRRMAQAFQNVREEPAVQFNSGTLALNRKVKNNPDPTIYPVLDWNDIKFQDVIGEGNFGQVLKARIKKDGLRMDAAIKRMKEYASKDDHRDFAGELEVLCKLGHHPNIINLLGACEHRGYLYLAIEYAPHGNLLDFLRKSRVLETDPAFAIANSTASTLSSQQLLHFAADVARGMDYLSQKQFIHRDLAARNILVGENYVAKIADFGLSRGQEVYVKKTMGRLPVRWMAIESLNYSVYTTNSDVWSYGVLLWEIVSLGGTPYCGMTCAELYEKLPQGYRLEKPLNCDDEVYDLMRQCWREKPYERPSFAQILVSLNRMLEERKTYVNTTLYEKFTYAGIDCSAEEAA
Vascular endothelial growth factor receptor 2, sequence (P35968 whole entry): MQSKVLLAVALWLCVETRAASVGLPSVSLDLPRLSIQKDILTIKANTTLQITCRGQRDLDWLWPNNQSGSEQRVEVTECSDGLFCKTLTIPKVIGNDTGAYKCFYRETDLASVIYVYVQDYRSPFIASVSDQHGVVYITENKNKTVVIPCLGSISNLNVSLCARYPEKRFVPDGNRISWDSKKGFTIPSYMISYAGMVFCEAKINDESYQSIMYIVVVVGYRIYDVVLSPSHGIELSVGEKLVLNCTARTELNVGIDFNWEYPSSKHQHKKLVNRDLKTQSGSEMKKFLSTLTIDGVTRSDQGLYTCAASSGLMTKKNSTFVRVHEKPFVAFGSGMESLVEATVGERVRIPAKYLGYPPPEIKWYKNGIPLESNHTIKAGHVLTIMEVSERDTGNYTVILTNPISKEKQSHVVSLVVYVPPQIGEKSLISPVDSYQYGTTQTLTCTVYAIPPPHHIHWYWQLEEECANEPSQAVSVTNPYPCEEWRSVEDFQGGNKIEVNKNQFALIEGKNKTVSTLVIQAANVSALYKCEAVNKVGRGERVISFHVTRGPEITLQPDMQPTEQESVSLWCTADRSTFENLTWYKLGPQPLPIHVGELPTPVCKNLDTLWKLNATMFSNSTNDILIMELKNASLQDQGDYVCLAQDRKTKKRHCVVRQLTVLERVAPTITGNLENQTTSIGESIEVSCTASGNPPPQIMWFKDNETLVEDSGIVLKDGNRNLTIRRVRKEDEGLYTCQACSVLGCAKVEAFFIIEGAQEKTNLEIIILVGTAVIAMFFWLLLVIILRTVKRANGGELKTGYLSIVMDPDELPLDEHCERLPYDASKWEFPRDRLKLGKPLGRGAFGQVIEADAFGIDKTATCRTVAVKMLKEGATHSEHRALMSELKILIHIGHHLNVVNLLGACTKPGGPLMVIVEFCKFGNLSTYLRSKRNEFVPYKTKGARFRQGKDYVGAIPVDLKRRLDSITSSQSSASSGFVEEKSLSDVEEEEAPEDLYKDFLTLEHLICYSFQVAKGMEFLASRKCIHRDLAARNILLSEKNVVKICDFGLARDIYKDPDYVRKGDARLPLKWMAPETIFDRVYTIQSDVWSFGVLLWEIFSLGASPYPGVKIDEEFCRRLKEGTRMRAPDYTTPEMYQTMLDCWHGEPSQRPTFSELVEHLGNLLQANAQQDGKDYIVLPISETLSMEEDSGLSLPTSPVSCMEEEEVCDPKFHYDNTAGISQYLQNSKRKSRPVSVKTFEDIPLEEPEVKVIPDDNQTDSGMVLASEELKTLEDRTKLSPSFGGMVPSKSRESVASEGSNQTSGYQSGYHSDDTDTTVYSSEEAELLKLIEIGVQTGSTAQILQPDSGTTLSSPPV

Consider `COc1ccc(C2=C(c3ccccc3)C(=O)NC2=O)cc1OC`, for which the residual activity in experiment [1] came to 83%; in experiment [2], 96%; in experiment [3], 100%; in experiment [4] it was 87%; in [5], 79%; in [6], 86%. The residual activity came out at 93% in experiment [7]; 87% in experiment [8]; 85% in experiment [9]; 99% in experiment [10]; 87% in [11]; 86% in experiment [12]. Further, the residual activity was 108% in experiment [13], 79% in experiment [14], 105% in experiment [15] and 93% in experiment [16].
